Bounds are passed on as bounds.

Test [1] has as its target T1, Cholecystokinin receptor type A (Rattus norvegicus, UniProt P30551).
T1 sequence (P30551 whole entry): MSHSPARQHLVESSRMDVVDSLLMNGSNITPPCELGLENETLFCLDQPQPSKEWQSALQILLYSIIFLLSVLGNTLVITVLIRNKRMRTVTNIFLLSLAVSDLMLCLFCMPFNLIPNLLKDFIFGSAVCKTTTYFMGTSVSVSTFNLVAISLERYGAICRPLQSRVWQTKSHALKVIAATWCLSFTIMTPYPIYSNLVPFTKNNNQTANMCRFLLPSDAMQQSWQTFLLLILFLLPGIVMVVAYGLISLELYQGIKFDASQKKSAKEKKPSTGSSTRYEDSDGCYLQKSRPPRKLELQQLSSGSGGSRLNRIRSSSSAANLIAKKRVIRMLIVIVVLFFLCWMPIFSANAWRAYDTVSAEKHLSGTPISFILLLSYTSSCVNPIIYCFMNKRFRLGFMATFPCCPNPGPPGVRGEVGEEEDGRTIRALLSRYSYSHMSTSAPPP
As to the kind of experiment: Displacement of [3H]propionylCCK8 from rat pancreatic CCK1. The method, boiled down:
(§1)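 Binding run on rat tissue homogenates: pancreas for CCK1, cerebral cortex for CCK2. Seven concentrations of test compound, each in duplicate. Values are means or mean ± SEM of at least three experiments.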
For orientation: Displacement assays read how much labelled ligand stays bound in the presence of the test substance.

Test [2] addresses T2, Gastrin/cholecystokinin type B receptor (Rattus norvegicus, UniProt P30553).
T2 sequence (P30553 whole entry): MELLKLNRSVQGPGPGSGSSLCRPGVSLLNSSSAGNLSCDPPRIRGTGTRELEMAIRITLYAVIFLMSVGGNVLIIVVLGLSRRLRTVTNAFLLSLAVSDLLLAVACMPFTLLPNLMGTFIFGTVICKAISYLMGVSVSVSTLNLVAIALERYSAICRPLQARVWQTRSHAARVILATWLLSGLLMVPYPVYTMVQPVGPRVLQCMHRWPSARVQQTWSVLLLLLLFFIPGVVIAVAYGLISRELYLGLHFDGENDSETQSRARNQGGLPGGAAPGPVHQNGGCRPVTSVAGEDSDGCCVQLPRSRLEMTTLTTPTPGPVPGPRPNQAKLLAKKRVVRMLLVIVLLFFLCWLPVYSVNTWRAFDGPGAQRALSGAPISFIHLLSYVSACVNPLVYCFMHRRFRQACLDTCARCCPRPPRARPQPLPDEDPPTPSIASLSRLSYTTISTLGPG
Nature of the test: Displacement of [3H]propionylCCK8 from rat cerebral cortex CCK2. It is filed as tissue-based. The method, boiled down: as §1

The target of the next test is T3, Cholecystokinin receptor (Rattus norvegicus, UniProt P30551+P30553).
T3 sequence (P30551 whole entry): T1 sequence (P30551 whole entry)
T3 sequence (P30553 whole entry): T2 sequence (P30553 whole entry)
As to the kind of experiment: Antagonizing activity of CCK8 induced amylase secretion from rat pancreatic acini. The method, boiled down:
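Rat pancreas digested with collagenase (70 U/mL) in three 10-min incubations at 37 °C under O2 to give dispersed acini. Acini incubated 30 min at 37 °C under pure O2 with agitation, 0.1 nM CCK8 as stimulus, test compound at increasing concentrations. Amylase measured by kit; release expressed as percent of acinar amylase; percent inhibition computed against vehicle control; IC50 derived.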

In general, IC50 refers to the concentration that gives 50% inhibition. A low value points to higher potency. Take `CC(C)(C)OC(=O)N[C@@H](Cc1c[nH]c2ccccc12)C(=O)N[C@H]1CC[C@@H]2SC[C@@H](C(=O)N[C@@H](Cc3ccccc3)C(N)=O)N2C1=O`: the results for the IC50 in test [1] and in test [2] were greater than 1000 nM and greater than 10000 nM, respectively.
The corresponding values for `CC(C)(C)OC(=O)N[C@H](Cc1c[nH]c2ccccc12)C(=O)N[C@H]1CC[C@@H]2SC[C@@H](C(=O)N[C@@H](Cc3ccccc3)C(N)=O)N2C1=O` are greater than 1000 nM and greater than 10000 nM.
The corresponding values for `CC(C)(C)OC(=O)N[C@@H](Cc1c[nH]c2ccccc12)C(=O)N[C@H]1C[C@@H]2c3[nH]c4ccccc4c3C[C@@H](C(=O)N[C@H](Cc3ccccc3)C(N)=O)N2C1=O` are greater than 1000 nM and 524 nM.
Regarding `CC(C)(C)OC(=O)N[C@H](Cc1c[nH]c2ccccc12)C(=O)N[C@@H]1C[C@H]2c3[nH]c4ccccc4c3C[C@H](C(=O)N[C@H](Cc3ccccc3)C(N)=O)N2C1=O`, the IC50 is 582 nM in test [1] and greater than 10000 nM in test [2].
As for `CC(C)(C)OC(=O)N[C@@H](Cc1c[nH]c2ccccc12)C(=O)N[C@@H]1C[C@H]2c3[nH]c4ccccc4c3C[C@H](C(=O)N[C@@H](Cc3ccccc3)C(N)=O)N2C1=O`, the IC50 on Cholecystokinin receptor was 130 nM; in test [1], 54.9 nM; in test [2] it was greater than 10000 nM.
Consider `CC(C)(C)OC(=O)N[C@@H](Cc1c[nH]c2ccccc12)C(=O)N[C@@H]1C[C@H]2c3[nH]c4ccccc4c3C[C@H](C(=O)N[C@H](Cc3ccccc3)C(N)=O)N2C1=O`, for which the IC50 in test [1] was greater than 1000 nM; in test [2], greater than 10000 nM.
As to `COC(=O)[C@@H](Cc1ccccc1)NC(=O)[C@@H]1Cc2c([nH]c3ccccc23)[C@H]2C[C@H](NC(=O)[C@@H](Cc3c[nH]c4ccccc34)NC(=O)OC(C)(C)C)C(=O)N21`, the half-maximal inhibitory concentration (IC50) in test [1] and in test [2] was greater than 10000 nM throughout.
Consider `CC(C)(C)OC(=O)N[C@H](Cc1c[nH]c2ccccc12)C(=O)N[C@H]1C[C@@H]2c3[nH]c4ccccc4c3C[C@@H](C(=O)N[C@H](Cc3ccccc3)C(N)=O)N2C1=O`, for which the results for the half-inhibitory concentration (IC50) in test [1] and in test [2] were greater than 1000 nM and 938 nM, respectively.
The corresponding values for `CC(C)(C)OC(=O)N[C@@H](Cc1c[nH]c2ccccc12)C(=O)N[C@H]1CC[C@@H]2SC[C@@H](C(=O)N[C@H](Cc3ccccc3)C(N)=O)N2C1=O` are greater than 1000 nM and greater than 10000 nM.
The corresponding values for `CC(C)(C)OC(=O)N[C@H](Cc1c[nH]c2ccccc12)C(=O)N[C@H]1C[C@@H]2c3[nH]c4ccccc4c3C[C@@H](C(=O)N[C@@H](Cc3ccccc3)C(N)=O)N2C1=O` are 817 nM and greater than 10000 nM.
As for `O=C(N[C@H]1C[C@@H]2c3[nH]c4ccccc4c3C[C@@H](C(=O)N[C@@H](Cc3ccccc3)C(=O)O)N2C1=O)OCc1ccccc1`, in test [2], the 50% inhibitory concentration (IC50) was greater than 10000 nM.
Take `CC(C)(C)OC(=O)N[C@@H](Cc1c[nH]c2ccccc12)C(=O)N[C@H]1C[C@@H]2c3[nH]c4ccccc4c3C[C@@H](C(=O)N[C@@H](Cc3ccccc3)C(N)=O)N2C1=O`: the 50% inhibitory concentration (IC50) in test [1] is 625 nM; in test [2], greater than 10000 nM.
On to `CC(C)(C)OC(=O)N[C@H](Cc1c[nH]c2ccccc12)C(=O)N[C@@H]1C[C@H]2c3[nH]c4ccccc4c3C[C@H](C(=O)N[C@@H](Cc3ccccc3)C(N)=O)N2C1=O`, for which the half-maximal inhibitory concentration (IC50) is 829 nM against Cholecystokinin receptor, 25.9 nM in test [1] and greater than 10000 nM in test [2].
As to `CC(C)(C)OC(=O)N[C@H](Cc1c[nH]c2ccccc12)C(=O)N[C@H]1CC[C@@H]2SC[C@@H](C(=O)N[C@H](Cc3ccccc3)C(N)=O)N2C1=O`, the IC50 in test [1] was greater than 1000 nM; in test [2], greater than 10000 nM.
In test [1], `CSCC[C@H](NC(=O)[C@H](Cc1c[nH]c2ccccc12)NC(=O)OC(C)(C)C)C(=O)N[C@@H](CC(=O)O)C(=O)N[C@@H](Cc1ccccc1)C(N)=O` returned an IC50 of 1800 nM.
Turning to `COC(=O)[C@H](Cc1ccccc1)NC(=O)[C@@H]1Cc2c([nH]c3ccccc23)[C@H]2C[C@H](NC(=O)[C@H](Cc3c[nH]c4ccccc34)NC(=O)OC(C)(C)C)C(=O)N21`, the IC50 in test [1] and in test [2] was greater than 10000 nM throughout.

The values above are taken from ChEMBL document CHEMBL1141228, “Conformationally constrained CCK4 analogues incorporating IBTM and BTD beta-turn mimetics” (J Med Chem, 2005).
